Source: PubChem (several laboratories)
N-glyco inh: N-linked glycosylation inhibition | D54 ERlucT glycosylation luciferase reporter, 24 h; percent of 100 nM tunicamycin response | reporter increase, % at 12.5 µM | hit rate 0.23% among 360,000 | AID 588692;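 active = mean luciferase reporter signal, scaled so untreated is 0 and the glycosylation-blocking control 100, at or above a set limit in every replicate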;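 note: luciferase carries N-glycosylation sites so blocking glycosylation raises the light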
GC-B act: GC-B (human) receptor activation. activation, % at 10 µM. HEK293-GC-B cells, CNP EC30, cGMP TR-FRET; 0% at EC30 CNP, 100% saturating CNP. hit rate 0.11% among 370,000;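 active = activation at 10 µM reaching about 35% in either raw or pattern-adjusted values, limit read from the data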
CaV13 ICDI inh: Disruptors of the CACNA1D IQ motif to Ca2+-dependent inactivation inhibitor domain association, primary screening, Förster resonance energy transfer in intact living … | HEK cells, CFP/YFP FRET ICDI-IQ, plate reader, 10 min; percent FRET-ratio fall versus neutral wells | inhibition, % at 12.3 µM | AID 743397 | hit rate 0.098% among 340,000;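 active = mean replicate inhibition of at least 30% and at least 1% of replicates passing that level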
Vif imaging: inhibitors of HIV Vif. AID 602346. HEK293T cells, Vif self-association by quenched fluorescence, imaging, 24 h. inhibition, % at 7.49 µM. hit rate 0.35% among 340,000; in the data active = inhibition above about 50%, passing the limit was not always enough
XiGFP reactiv: activators of X-chromosome reactivation in mouse fibroblasts; XiGFP mouse fibroblasts, % GFP-positive cells imaging, 3 d; cells co-treated with 5-aza-dC sensitizer; scaled so ellipticine positive control = 100%; activation, % at 7.58 µM; hit rate 0.055% among 360,000;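 active = mean normalized replicate activation at least 10% and every replicate at or above 10%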
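Assay system: SV40-immortalized XiGFP fibroblast cells, line 68-5-11; buffer or medium: DMEM plus 5-aza-dC sensitizer; compound: one concentration, pinned; timing: compounds 3 days, fix/stain 15 min at room temperature; benchmarks: positive control ellipticine, 6 µM final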
NPR1 activator: GC-A (human) enzyme activation. P16066. HEK293 GC-A cells, cGMP TR-FRET, EC30 ANP; 0% at EC30 ANP, 100% saturating ANP. activation, % at 10 µM. hit rate 0.14% among 370,000; in the data active = activation above about 40%
Target sequence (P16066 whole entry, looked up): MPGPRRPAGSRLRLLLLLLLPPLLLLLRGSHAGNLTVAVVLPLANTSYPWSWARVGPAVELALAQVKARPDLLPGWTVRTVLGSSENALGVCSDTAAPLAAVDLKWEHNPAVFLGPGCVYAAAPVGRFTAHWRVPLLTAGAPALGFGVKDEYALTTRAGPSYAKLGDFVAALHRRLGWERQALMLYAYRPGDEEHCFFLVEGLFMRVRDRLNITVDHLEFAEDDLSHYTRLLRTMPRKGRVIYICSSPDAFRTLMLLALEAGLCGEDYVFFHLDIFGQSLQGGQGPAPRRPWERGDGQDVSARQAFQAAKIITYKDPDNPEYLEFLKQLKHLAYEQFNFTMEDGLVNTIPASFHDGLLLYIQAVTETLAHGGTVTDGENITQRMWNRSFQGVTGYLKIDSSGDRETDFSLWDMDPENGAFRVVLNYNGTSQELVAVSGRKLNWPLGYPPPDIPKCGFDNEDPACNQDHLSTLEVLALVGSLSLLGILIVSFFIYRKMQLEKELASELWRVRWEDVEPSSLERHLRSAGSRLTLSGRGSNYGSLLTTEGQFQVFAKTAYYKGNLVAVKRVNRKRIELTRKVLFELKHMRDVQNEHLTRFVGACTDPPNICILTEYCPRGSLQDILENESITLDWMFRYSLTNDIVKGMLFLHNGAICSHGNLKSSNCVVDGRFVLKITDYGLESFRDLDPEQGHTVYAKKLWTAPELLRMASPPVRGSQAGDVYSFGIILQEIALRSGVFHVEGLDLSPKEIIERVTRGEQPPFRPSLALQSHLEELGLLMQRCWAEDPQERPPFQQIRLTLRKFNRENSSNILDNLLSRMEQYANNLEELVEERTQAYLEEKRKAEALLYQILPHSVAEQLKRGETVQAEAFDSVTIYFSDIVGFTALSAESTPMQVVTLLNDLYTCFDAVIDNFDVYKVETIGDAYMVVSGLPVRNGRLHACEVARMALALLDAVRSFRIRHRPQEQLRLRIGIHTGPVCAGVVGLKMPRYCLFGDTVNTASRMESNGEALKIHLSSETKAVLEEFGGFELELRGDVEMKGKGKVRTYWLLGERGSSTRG
A number is an active result; 0 = inactive; ? = inconclusive; - = not tested or not shown; + = active, no number; ! = not active in a repeat. Hits are enriched below; roughly 0.7% of the tested compounds scored in any of these assays.

SMILES	N-glyco inh	GC-B act	CaV13 ICDI inh	Vif imaging	XiGFP reactiv	NPR1 activator
Cc1noc(C)c1NC(=O)Nc1ccc2c(c1)CC(=O)N([C@H](C)CO)C[C@H](C)[C@@H](CN(C)Cc1ccc(Oc3ccccc3)cc1)O2	-	-	-	-	0	-
O=C(C1CCOCC1)N1C[C@@H]2[C@H](c3ccccc31)[C@H](CO)N2C(=O)c1ccccc1	-	-	-	-	0	-
O=C(c1ccccc1)c1ccc(OCC(O)CNCc2ccc(F)cc2)cc1 (stereo not drawn)	0	0	0	0	0	0
Cc1cc(C)n(CCNC(=O)c2cc(COc3c(F)cccc3F)on2)n1	0	0	0	52	0	0
CCC1(CC)NC(=O)N(CC(=O)Nc2ccc(OCc3ccccc3)cc2)C1=O	0	0	0	55	0	0
O=[N+]([O-])c1nn(-c2ccc(Cl)cc2)n(O)c1=NCc1cccnc1	0	0	0	0	0	41
COc1ccc(CN2C(=O)C(C)Nc3ncnc(N4CCN(c5ccccc5)CC4)c32)cc1 (stereo not drawn)	0	0	63!	0	0	0
N#C/C(=C/c1ccc(-c2ccc(S(N)(=O)=O)cc2)o1)c1nc2ccccc2s1	0	0	0	-	92.4	0
C[C@@H]1CN([C@H](C)CO)C(=O)c2cc(NS(=O)(=O)c3ccc(F)cc3)ccc2O[C@H]1CN(C)Cc1ccc(-c2ccccc2)cc1	-	-	-	-	0	-
COc1cc2c(cc1OC)C(C)N(C(=O)Nc1ccccc1)CC2 (stereo not drawn)	35	0	0	0	0	0
Nc1ccc(-c2cc(NC=O)c3ncc(-c4cccc(C(F)(F)F)c4)n3c2)cn1	29	0	0	0	0	0
O=C(NCCc1ccccc1)c1cc(-c2ccco2)on1	48.2	0	0	0	-	0
CCOC(=O)C1CCCN(CCCc2ccccc2)C1 (stereo not drawn)	0	0	38!	0	0	0
N#CCC(CNc1ncc(C(F)(F)F)cc1Cl)OC(=O)c1ccc(Cl)cc1 (stereo not drawn)	0	0	0	0	-	0
COc1ccc(C(C)NC(=O)c2ccc(Cl)cc2)cc1OC (stereo not drawn)	0	0	0	0	0	0
CCNC(=O)[C@H]1[C@H](CO)[C@H]2Cn3c(ccc(-c4cccc(C(=O)N(C)C)c4)c3=O)[C@@H]1N2	-	-	-	-	0	-
CCC(=O)N1C[C@@H](C)[C@@H](OC)CN(C)C(=O)c2cc(NC(=O)C3CCOCC3)ccc2OC[C@@H]1C	-	-	-	-	0	-
COc1ccccc1NC(=O)COC(=O)c1c(NC(C)=O)sc(C)c1C	0	0	0	0	0	0
Cc1ccc(-c2nc3ccsc3c(=O)[nH]2)cc1	0	0	60	-	0	0
O=C(O)c1ccc(N/N=C/C=C/c2ccccc2[N+](=O)[O-])cc1	0	0	0	54	0	0
CCN1C(=O)c2cccc3c(S(=O)(=O)Nc4ncccc4C)ccc1c23	0	0	0	0	-	0
CO[C@@H]1CN(C)C(=O)c2cc(NC(=O)Cc3ccccc3)ccc2OC[C@@H](C)N(C(C)=O)C[C@H]1C	-	-	-	-	0	-
O=c1c(Br)ccc(Br)cc1Br	0	0	0	168	0	0
COc1ccc(CN2C(=O)C(C)Nc3ncnc(N4CCOCC4)c32)cc1 (stereo not drawn)	0	0	0	?	0	0
O=C(C[C@@H]1CC[C@@H](NC(=O)C2CC2)[C@@H](CO)O1)NCC1CC1	-	-	-	-	0	-
SMILES	N-glyco inh	GC-B act	CaV13 ICDI inh	Vif imaging	XiGFP reactiv	NPR1 activator
CCCN1[C@@H]2c3ccc(C4=CCCCC4)c(=O)n3C[C@@H]2[C@@H](CO)[C@@H]1C(=O)OC	-	-	-	-	0	-
COc1ccc(/C=C/C(=O)c2ccc([N+](=O)[O-])o2)cc1OC	-	0	0	-	14.3	0
Nc1nc(-c2ccccc2)cc(-c2ccccc2O)n1	34.6	0	0	0	-	0
O=C(O)c1cccc(Nc2ccnc(Nc3cccc(C(=O)O)c3)n2)c1	0	0	0	139.7	0	0
NNC(=O)c1nc(-c2ccccc2)cc(-c2ccccc2)n1	46.7	0	0	0	0	0
CC(C)NC(=O)N(C)C[C@@H]1Oc2cc(C#C[C@@H](C)O)ccc2S(=O)(=O)N([C@H](C)CO)C[C@H]1C	-	-	-	-	0	-
O=C(NCCCN1CCOCC1)c1ccc(S(=O)(=O)Nc2ccccc2)cc1	0	0	0	0	0	0
CCOC(=O)C1(Cc2cccc(F)c2)CCN(C(=O)C2CCCO2)CC1 (stereo not drawn)	0	0	0	51	0	0
CCCc1nnc(NC(=O)c2cc3ccccc3oc2=O)s1	0	0	0	0	-	0
CCOC(=O)N1CCN(C(=O)c2cccc(N3C(=O)NC4CC3(C)Oc3ccc(Cl)cc34)c2)CC1 (stereo not drawn)	29	0	0	0	0	0
Cc1ccc(-n2nnc3c(=O)n(CC(=O)OCc4ccccc4)cnc32)cc1	0	0	0	75.4	0	0
Cc1ccc(S(=O)(=O)N2CCN(C(=O)c3n[nH]c(=O)c4ccccc34)CC2)c(C)c1	0	0	0	52.6	0	0
COc1ccccc1C(=O)OCC(=O)Nc1ccccc1OC(F)F	0	0	0	0	-	0
CCN(c1ccccc1)S(=O)(=O)c1ccc(C(=O)NC2CCN(Cc3ccccc3)CC2)cc1	48	-	-	0	-	-
CC(NC(=O)N(Cc1ccccc1)Cc1ccc2c(c1)OCO2)(C(F)(F)F)C(F)(F)F	0	0	0	82.7	-	0
COC(=O)N1C(=O)[C@@](c2ccc(OC)cc2)(C(C)C)N1C(=O)OC	0	-	-	0	-	-
Cc1cccc2sc(NC(=O)c3cc(S(=O)(=O)N(C)C)ccc3N3CCCC3)nc12	87	0	0	0	0	0
COCCCn1c(=N)c(C(=O)NC2CCCCC2)cc2c(=O)n3ccccc3nc21	0	0	42.9	-	-	0
CC(C)NC(=O)N(C)C[C@@H]1OCCCC[C@@H](C)Oc2ccc(NS(=O)(=O)c3ccccc3)cc2C(=O)N([C@@H](C)CO)C[C@H]1C	-	-	-	-	0	-
CCCN(C)C[C@@H]1OCCCC[C@H](C)Oc2ccc(NC(=O)CCC(F)(F)F)cc2C(=O)N([C@@H](C)CO)C[C@@H]1C	-	-	-	-	0	-
C[C@H](CO)N1C[C@H](C)[C@H](CN(C)Cc2ccc(Oc3ccccc3)cc2)Oc2ccc(NC(=O)NC3CCCCC3)cc2CC1=O	-	-	-	-	0	-
N#Cc1c(-c2ccccc2)cc(C2CC2)nc1SCC(=O)c1cccs1	0	0	0	86	-	0
O=[N+]([O-])c1ccc(N2CCN(Cc3ccccc3)CC2)c2c1no[n+]2[O-]	0	0	0	114	0	0
O=C(Nc1cccc(-c2cn3cccnc3n2)c1)c1ccc(Br)o1	0	0	0	81.1	-	0
